# Assay results from ChEMBL document CHEMBL2417367 (Bioorg Med Chem, 2013).
# Legend:
# MDA-MB-231 = test: Cytotoxicity against human MDA-MB-231 cells after 72 hrs by MTT assay; format: functional, cell-based; conditions: MDA-MB-231, 72 h
# Summary of the method: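 Cells were grown in MEM with 10% FBS. About 4×10^3 cells per well were seeded and incubated 24 h at 37 °C in 5% CO2. Compounds were then added at set final concentrations for 72 h. MTT (final 5 µg/mL) was added for 4 h at 37 °C, and formazan was dissolved in DMSO and read at 492 nm against a 630 nm reference. Each line was tested three times; IC50 is mean ± SD.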
# A549 = test: Cytotoxicity against human A549 cells after 72 hrs by MTT assay; format: functional, cell-based; conditions: A549, 72 h
# HT-29 = test: cells; conditions: Homo sapiens, HT-29, 72 h
# MKN-45 = test: cells; conditions: Homo sapiens, MKN-45, 72 h
# SMMC-7721 = test: cells; conditions: Homo sapiens, SMMC-7721, 72 h
# NCI-H460 = test: cells; conditions: Homo sapiens, NCI-H460, 72 h
# cells = conditions: Homo sapiens, U-87 MG, 72 h
IC50 (HT-29),IC50 (MKN-45),IC50 (SMMC-7721),IC50 (NCI-H460),IC50 (cells),Structure (SMILES),IC50 (MDA-MB-231),IC50 (A549)
200 nM,640 nM,–,–,–,COc1cc2c(Oc3ccc(NC(=O)N/N=C(\C)c4ccccc4)cc3F)ccnc2cc1OCCCN1CCCCC1,960 nM,160 nM
330 nM,930 nM,–,–,–,CC/C(=N\NC(=O)Nc1ccc(Oc2ccnc3cc(OCCCN4CCCCC4)c(OC)cc23)c(F)c1)c1ccccc1,1100 nM,290 nM
1100 nM,2000 nM,–,–,–,COc1cc2c(Oc3ccc(NC(=O)N/N=C/C(C)C)cc3F)ccnc2cc1OCCCN1CCCCC1,2700 nM,1900 nM
330 nM,680 nM,–,–,–,COc1cc2c(Oc3ccc(NC(=S)N/N=C/c4ccc(F)cc4F)cc3F)ccnc2cc1OCCCN1CCCCC1,950 nM,190 nM
140 nM,450 nM,–,–,–,COc1cc2c(Oc3ccc(NC(=S)N/N=C/c4ccccc4[N+](=O)[O-])cc3F)ccnc2cc1OCCCN1CCCCC1,830 nM,250 nM
400 nM,880 nM,–,–,–,COc1cc2c(Oc3ccc(NC(=S)N/N=C/c4ccco4)cc3F)ccnc2cc1OCCCN1CCCCC1,1100 nM,470 nM
660 nM,860 nM,–,–,–,COc1cc2c(Oc3ccc(NC(=O)NNCc4ccc(F)cc4F)cc3F)ccnc2cc1OCCCN1CCC(C)CC1,1300 nM,350 nM
200 nM,670 nM,–,–,–,COc1cc2c(Oc3ccc(NC(=O)N/N=C/c4ccccc4)cc3F)ccnc2cc1OCCCN1CCOCC1,2100 nM,350 nM
96 nM,560 nM,–,–,–,COc1cc2c(Oc3ccc(NC(=O)N/N=C/c4ccc(F)cc4)cc3F)ccnc2cc1OCCCN1CCOCC1,1600 nM,200 nM
160 nM,640 nM,–,–,–,COc1cc2c(Oc3ccc(NC(=O)N/N=C/c4ccc(Cl)cc4)cc3F)ccnc2cc1OCCCN1CCOCC1,1200 nM,330 nM
1400 nM,1200 nM,–,–,–,COc1cc2c(Oc3ccc(NC(=O)N/N=C/c4ccc(OC(F)(F)F)cc4)cc3F)ccnc2cc1OCCCN1CCOCC1,1800 nM,880 nM
1100 nM,780 nM,–,–,–,COc1cc2c(Oc3ccc(NC(=O)N/N=C/c4ccc(C(F)(F)F)cc4)cc3F)ccnc2cc1OCCCN1CCOCC1,1100 nM,790 nM
130 nM,490 nM,330 nM,69 nM,–,COc1cc2c(Oc3ccc(NC(=O)N/N=C/c4ccc(F)cc4)cc3F)ccnc2cc1OCCCN1CCCCC1,820 nM,89 nM
180 nM,580 nM,–,–,–,COc1cc2c(Oc3ccc(NC(=O)N/N=C/c4ccccc4)cc3F)ccnc2cc1OCCCN1CCCCC1,1000 nM,160 nM
98 nM,470 nM,410 nM,63 nM,24 nM,COc1cc2c(Oc3ccc(NC(=O)N/N=C/c4ccc(Cl)cc4)cc3F)ccnc2cc1OCCCN1CCCCC1,940 nM,220 nM
240 nM,510 nM,–,–,–,COc1cc2c(Oc3ccc(NC(=O)N/N=C/c4ccccc4)cc3F)ccnc2cc1OCCCN1CCC(C)CC1,930 nM,300 nM
83 nM,610 nM,–,–,–,COc1cc2c(Oc3ccc(NC(=O)N/N=C/c4ccc(F)cc4)cc3F)ccnc2cc1OCCCN1CCC(C)CC1,930 nM,110 nM
140 nM,620 nM,–,–,–,COc1cc2c(Oc3ccc(NC(=O)N/N=C/c4ccc(Cl)cc4)cc3F)ccnc2cc1OCCCN1CCC(C)CC1,1200 nM,170 nM
440 nM,770 nM,–,–,–,COc1cc2c(Oc3ccc(NC(=O)N/N=C/c4ccccc4)cc3F)ccnc2cc1OCCCN1CCCC1,950 nM,420 nM

IC50 (HT-29),IC50 (MKN-45),IC50 (SMMC-7721),IC50 (NCI-H460),IC50 (cells),Structure (SMILES),IC50 (MDA-MB-231),IC50 (A549)
220 nM,590 nM,–,–,–,COc1cc2c(Oc3ccc(NC(=O)N/N=C/c4ccc(F)cc4)cc3F)ccnc2cc1OCCCN1CCCC1,1300 nM,270 nM
180 nM,610 nM,–,–,–,COc1cc2c(Oc3ccc(NC(=O)N/N=C/c4ccc(Cl)cc4)cc3F)ccnc2cc1OCCCN1CCCC1,1300 nM,410 nM
380 nM,710 nM,–,–,–,COc1cc2c(Oc3ccc(NC(=O)N/N=C/c4ccc(F)c(F)c4)cc3F)ccnc2cc1OCCCN1CCCCC1,1300 nM,270 nM
220 nM,570 nM,–,–,–,COc1cc2c(Oc3ccc(NC(=O)N/N=C/c4ccccc4F)cc3F)ccnc2cc1OCCCN1CCCCC1,920 nM,130 nM
190 nM,560 nM,300 nM,77 nM,18 nM,COc1cc2c(Oc3ccc(NC(=O)N/N=C/c4ccc(F)cc4F)cc3F)ccnc2cc1OCCCN1CCCCC1,850 nM,78 nM
180 nM,490 nM,–,–,–,COc1cc2c(Oc3ccc(NC(=O)N/N=C/c4ccccc4F)cc3F)ccnc2cc1OCCCN1CCC(C)CC1,880 nM,220 nM
160 nM,590 nM,–,–,–,COc1cc2c(Oc3ccc(NC(=O)N/N=C/c4ccccc4C(F)(F)F)cc3F)ccnc2cc1OCCCN1CCCCC1,730 nM,130 nM
260 nM,520 nM,–,–,–,COc1cc2c(Oc3ccc(NC(=O)N/N=C/c4ccccc4C#N)cc3F)ccnc2cc1OCCCN1CCCCC1,610 nM,190 nM
320 nM,760 nM,–,–,–,COc1cc2c(Oc3ccc(NC(=O)N/N=C/c4cccc([N+](=O)[O-])c4)cc3F)ccnc2cc1OCCCN1CCCCC1,1000 nM,750 nM
370 nM,890 nM,–,–,–,COc1cc2c(Oc3ccc(NC(=O)N/N=C/c4ccc([N+](=O)[O-])cc4)cc3F)ccnc2cc1OCCCN1CCCCC1,1400 nM,820 nM
150 nM,480 nM,–,–,–,COc1cc2c(Oc3ccc(NC(=O)N/N=C/c4ccccc4[N+](=O)[O-])cc3F)ccnc2cc1OCCCN1CCCCC1,550 nM,190 nM
330 nM,730 nM,–,–,–,COc1cccc(/C=N/NC(=O)Nc2ccc(Oc3ccnc4cc(OCCCN5CCCCC5)c(OC)cc34)c(F)c2)c1,1200 nM,340 nM
590 nM,860 nM,–,–,–,COc1ccc(OC)c(/C=N/NC(=O)Nc2ccc(Oc3ccnc4cc(OCCCN5CCCCC5)c(OC)cc34)c(F)c2)c1,1500 nM,860 nM
700 nM,650 nM,–,–,–,COc1cc2c(Oc3ccc(NC(=O)N/N=C/c4c(C)cc(C)cc4C)cc3F)ccnc2cc1OCCCN1CCCCC1,1100 nM,1900 nM
320 nM,790 nM,–,–,–,COc1cc2c(Oc3ccc(NC(=O)N/N=C/c4cccnc4)cc3F)ccnc2cc1OCCCN1CCCCC1,880 nM,460 nM
360 nM,710 nM,–,–,–,COc1cc2c(Oc3ccc(NC(=O)N/N=C/c4ccco4)cc3F)ccnc2cc1OCCCN1CCCCC1,910 nM,440 nM
440 nM,930 nM,–,–,–,COc1cc2c(Oc3ccc(NC(=O)N/N=C/c4ccc[nH]4)cc3F)ccnc2cc1OCCCN1CCCCC1,1000 nM,540 nM
830 nM,820 nM,–,–,–,C=CCc1cccc(/C=N/NC(=O)CN2CCN(Cc3ccccc3)CC2)c1O [PAC-1],4600 nM,–
